Where no end group is shown, it is not given here.
Tests used:
CaM34 (D95A/D131A CaM) = CaM34 (D95A/D131A CaM) (Homo sapiens, UniProt P0DP23, D132A/D96A); assay: Ca^2+ dissociation kinetics of CaM34 complexes with Cx32 peptides; assay type: binding; conditions: Table 3, CaM34 + C-terminal peptide, n = 2; for k2 (EF2, N-terminal CaM lobe): 10 μM peptide, 21 °C, mean ± S.D.
CaM = CaM (Homo sapiens, UniProt P0DP23); assay: Ca^2+ dissociation kinetics of CaM complexes with Cx32 peptides; assay type: binding; conditions: for relative amplitude A1 (EF1) / relative amplitude A2 (EF2) / relative amplitude A3 (EF3) / relative amplitude A4 (EF4): Table 3, CaM + C-terminal peptide, n = 3 (208-226), 2 (208-227)
In short: (§1)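 Human liver wild-type CaM and the EF-hand mutants CaM12 (D22A/D58A) and CaM34 (D95A/D131A) were expressed in E. coli and HPLC-purified, EGTA-free. In stopped flow, 90 µM quin 2 with no added Ca2+ was mixed with 3 µM CaM or CaM·peptide in 50 µM Ca2+ buffer (mixing-chamber concentrations). Buffer was 50 mM K+-PIPES pH 7.0, 100 mM KCl, 2 mM MgCl2.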

CaM12 (D22A/D58A CaM) = CaM12 (D22A/D58A CaM) (Homo sapiens, UniProt P0DP23, D23A/D59A); assay: Ca^2+ dissociation kinetics of CaM12 complexes with Cx32 peptides; assay type: binding; conditions: n = 1; for k4 (EF4, C-terminal CaM lobe) / relative amplitude A3 (EF3) / relative amplitude A4 (EF4): Table 3, CaM12 + C-terminal peptide; for k4 (EF4, C-terminal CaM lobe): 21 °C
In short: as §1

TA-CaM = conditions: cited from earlier work
DA-CaM [1] = biological target: T1, DA-CaM (Homo sapiens, UniProt P0DP23, T111C/T35C); assay: Conformation of CaM in peptide complexes: donor quenching of DA-CaM; assay type: binding; conditions: 433 nM DA-CaM, 0.5 mM CaCl2; further addition of 4.4 μM peptide
In short: (§2)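 DA-CaM was made from T34C/T110C CaM randomly labeled with IAEDANS (donor) and DDP (quencher), then HPLC-fractionated into lobe-specific labeled species. Equilibrium titration used increasing peptide concentrations on a spectrofluorimeter. Donor quenching indicated CaM compactness in the complex, and Kd came from fitting the binding data.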

AEDANS-T34C/T110C-CaM = AEDANS-T34C/T110C-CaM (Homo sapiens, UniProt P0DP23, T111C/T35C); assay: Equilibrium fluorescence titration of AEDANS-T34C/T110C-CaM with Cx32 208–226; assay type: binding
DA-CaM [2] = biological target: T1, DA-CaM; assay: Equilibrium fluorescence titration of DA-CaM with Cx32 1–19; assay type: binding
In short: as §2

[3] = cited from earlier work
[4] = Ca^2+ dissociation kinetics of CaM and mutant CaMs without peptide; assay type: binding; conditions: no peptide; calibration of ΔRF per site
In short: as §1

Substance | k2 (EF2, N-terminal CaM lobe) (CaM34 (D95A/D131A CaM)) [s⁻¹] | relative amplitude A1 (EF1) (CaM) | relative amplitude A2 (EF2) (CaM) | relative amplitude A3 (EF3) (CaM) | relative amplitude A4 (EF4) (CaM) | k4 (EF4, C-terminal CaM lobe) (CaM12 (D22A/D58A CaM); 10 μM peptide) [s⁻¹] | relative amplitude A3 (EF3) (CaM12 (D22A/D58A CaM)) | relative amplitude A4 (EF4) (CaM12 (D22A/D58A CaM)) | further results
Ac-EVVYLIIRACARRAQRRSNP-NH2 [Cx32 208–227] | 169 ± 5.6 | 0.5 | 1.5 | 1 | 1 | 3.1 ± 0.1 | 0.5 | 1 | relative amplitude A1 (EF1) (CaM34 (D95A/D131A CaM)): 0.5; relative amplitude A2 (EF2) (CaM34 (D95A/D131A CaM)): 1; involvement of the N-lobe EF hand binding (CaM; CaM complex, 10 μM peptide): 50%; relative affinity for CaM, in words (CaM; compared with 208–226 peptide): higher affinity for CaM than the 208–226 peptide; rate constant for both C-lobe EF hands of CaM12·peptide complex (CaM12 (D22A/D58A CaM); 10 μM peptide): 3.1 ± 0.1 s^–1
Cx32 1–21: peptide, consisting of residues 1–21, which represents the N-terminal tail CaM-binding domain of Cx32 |  |  |  |  |  |  |  |  | Kd (TA-CaM; TA-CaM (Lys75-modified fluorescent CaM), Ca^2+-dependent): 27 nM
Cx32 216–230: peptide representing residues 216–230 of the Cx32 C-terminal tail (ACARRAQRRSNPPSR; UniProt P08034 216-230, looked up, fragment) |  |  |  |  |  |  |  |  | relative affinity for CaM, in words (TA-CaM; compared with 208–226 peptide): higher affinity than the 208–226 peptide
EVVYLIIRACARRAQRRSN [Cx32 208–226] | 173 ± 0.4 | 1 | 1 | 1 | 1 | 1.6 ± 0.1 | 1 | 1 | donor AEDANS fluorescence on increasing the peptide concentration (DA-CaM [1]): a blue shift was seen in the donor AEDANS fluorescence; Kd (AEDANS-T34C/T110C-CaM): 3450 ± 1090 nM; increase in fluorescence on peptide binding (fold) (AEDANS-T34C/T110C-CaM; donor-only labeled probe AEDANS-T34C/T110C-CaM): 2.5 fold
MNWTGLYTLLSGVNRHSTA [Cx32 1–19] |  |  |  |  |  |  |  |  | Kd (DA-CaM [2]): 1140 ± 100 nM
calmodulin [CaM] |  |  |  |  |  |  |  |  | higher Ca^2+ affinity of the C-terminal lobe of apo CaM (fold) ([3]; Ca^2+-free (apo) CaM, C-lobe vs N-lobe): about 5 fold; Ca^2+ dissociation from the two N-terminal lobe sites, estimated ([3]; no peptide): ~1000 s^–1; ΔRF of two measurable (C-lobe) sites [4]: 0.08

— article PMC2555998 (The Journal of Biological Chemistry, 2008)
